pKd: −log10 of the molar value. Activity calls are given as the source filed them. The rule behind the calls is not given here.
Tests used:
Heme oxygenase = molecular target: T1, Heme oxygenase (Pseudomonas aeruginosa, UniProt O69002); test: Binding affinity to Pseudomonas aeruginosa heme oxygenase
T1 sequence (O69002 whole entry): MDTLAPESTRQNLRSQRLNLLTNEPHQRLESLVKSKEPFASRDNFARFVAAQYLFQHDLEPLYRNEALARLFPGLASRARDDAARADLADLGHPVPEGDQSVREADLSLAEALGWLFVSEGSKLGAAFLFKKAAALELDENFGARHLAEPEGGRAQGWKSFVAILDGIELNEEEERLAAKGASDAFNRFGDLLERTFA
Method in brief: (§1)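 Fluorescence titration of purified apoprotein (1 µM; residual biliverdin removed by chromatofocusing) in 20 mM Tris-HCl pH 7.5. Compound added at 0.05-500 µM from DMSO stock. Mean of three experiments.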

[1] = Binding affinity to Neisseria meningitidis heme oxygenase; method in brief: as §1
Neisseria meningitidis = test: Inhibition of Neisseria meningitidis heme oxygenase-mediated biliveridin production in Escherichia coli BL21 at 1500 uM
Method in brief: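 E. coli BL21(DE3) with leaky nm-HO expression grown overnight (16 h) in LB with 100 µg/mL ampicillin, with or without 1500 µM compound, no iron restriction. Cells lysed with 50 µM β/δ-biliverdin added as internal standard. Biliverdin extracted into chloroform, converted to dimethyl esters, analysed by HPLC. α-Biliverdin peak integrated against the standard.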

Pseudomonas aeruginosa [2] = test: Growth inhibition of Pseudomonas aeruginosa MPA01 at <250 uM; type: functional, organism-based
Method in brief: (§2)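 MPA01 grown 8 h at 37 °C, then diluted to OD600 0.05 in iron-restricted succinate minimal medium pH 7.0 with heme as iron source. Compound added from DMSO at 10-1500 µM. Incubated 10 h at 37 °C with aeration in 96-well format, then OD600 read.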

Pseudomonas aeruginosa [3] = test: Growth inhibition of Pseudomonas aeruginosa MPA01 at >250 uM; type: functional, organism-based; method in brief: as §2
Pseudomonas aeruginosa [4] = test: Growth inhibition of Pseudomonas aeruginosa MPA01 in presence of haemoglobin; type: functional; design: scale not given: the % may be the effect or the level left
Method in brief: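 MPA01 diluted to OD600 0.05 in succinate minimal medium pH 7.0 with 25 µM hemoglobin as sole iron source, with or without compound (DMSO). 10 h endpoint OD600 at 0-1500 µM, or hourly OD600 over 12 h at 500 µM, 37 °C with aeration. Compared with 40 µM Fe(III) pyoverdine cultures. Mean of three experiments.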

Compound | pKd (Heme oxygenase) | pKd [1] | Activity (Neisseria meningitidis) | Activity (Pseudomonas aeruginosa [2]) | Activity (Pseudomonas aeruginosa [3]) | Activity (Pseudomonas aeruginosa [4])
O=C(Nc1ccc(-c2cn3ccccc3n2)cc1)c1ccccc1[N+](=O)[O-] | 5.21 | 4.68 | Active | inactive | – | –
CN(C)c1ccc(/C=N/NC(=N)N)cc1 | – | 4.64 | Active | inactive | – | –
O=C(NNC(=O)c1ccncc1)c1ccncc1 | – | – | inactive | inactive | – | –
O=C(O)/C=C/C(=O)Nc1ccc(Nc2ccccc2)cc1 | 4.70 | 4.81 | Active | inactive | Active | 40%
O=C(Cc1ccc(Cl)cc1)N/N=C/c1c[nH]c2ccccc12 | – | 4.85 | Active | inactive | Active | 40%
N=C(N/N=C\c1cccnc1)N/N=C\c1cccnc1 | – | 4.91 | Active | inactive | – | –
O=C1C(O)=C/C(=N\c2ccccc2O)c2ccccc21 | 4.14 | 4.54 | inactive | inactive | – | –
